The source made the active and inactive calls.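 The calls were made as follows, unless noted: active = viability at or below 30% in both replicate assays; inconclusive = viability at or below 30% in just one of the two assays; inactive = the rest.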

The nature of assay [1]: reducers of endogenous Her2 protein level, primary screen, SKBR3 breast tumor cells, AlphaScreen, ATP viability (AID 461;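 active = Her2 level under about 52% in both replicate screens, with viability over 70% of control, limit read from the data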;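 as to Her2 level: lower value means less Her2 protein in the cells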;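 as to viability: percent of carrier control wells set as 100% viability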). The conditions noted are these: 18-24 h, measured here: SKBR3 viability, ATP luminescence, at 10 µM.
Assay [2] addresses Receptor tyrosine-protein kinase erbB-2 (Homo sapiens) (UniProt P04626). The assay is described as above. The conditions noted are these: 18-24 h, at 10 µM, stronger effect = lower value.
The nature of assay [3]: SK-BR-3 cell growth inhibitors, pilot screen, 24 h, human (AID 572;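 active = viability at or below 10% of carrier control in both of two separate runs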;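 also: compound exposure lasted between 18 and 24 h rather than exactly 24 h; 100% = carrier-treated control wells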). The conditions noted are these: SK-BR-3 viability, CellTiter-Glo luminescence, at 10 µM, stronger effect = lower value.
Assay [4] can be described thus: HUVEC growth inhibition – cell-based, human, primary screen (AID 575).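 Also: 100% = median of untreated cell wells with 0.1% DMSO on each plate.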 The settings on record: HUVEC proliferation, CellTiter-Glo luminescence, 72 h; at 10 µM; stronger effect = lower value. Put shortly:
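Test system: primary human umbilical vein endothelial cells; medium: endothelial basal medium with 2% FBS plus growth supplements; dosing: 10 µM compound only; times: 72 h treatment at 37 °C; signal: CTG luminescence; read-out: % viability relative to median vehicle-well signal on each plate; control set: vehicle and MePR control wells; plate: 384-well, collagen-coated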

Assay [5] can be described thus: growth inhibitors of H69AR lung tumor, primary screen, human, duplicate replicates (AID 580;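 active = viability at or under a set limit in both replicates, limit being median viability minus 3 SD, cut at about 48% in these data, passing the limit was not always enough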;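 also: 100% = mean luminescence of untreated wells and 0% = no signal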). The settings on record: H69AR lung tumor cells viability, ATP luminescence, 72 h; at 10 µM; stronger effect = lower value.
Assay [6] in a line: reversal of MRP1-mediated doxorubicin resistance, pilot screen, H69AR cells, doxorubicin co-treatment (AID 601;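 active = viability loss from added drug above about 55%, and viability with drug at most 40%, in both replicates, limit read from the data, passing the limit was not always enough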). The conditions noted are these: CellTiter-Glo, 72 h, at 10 µM; for differential viability (reversal): stronger effect = higher value.
Assay [7] can be described thus: 384-well plate pilot, post-Golgi transport modulator project, inhibition of yeast transport mutant growth (AID 636; in the data active = inhibition above about 31%). The settings on record: absorbance 615 nm, about 18 h, stronger effect = higher value.
Assay [8] in a line: growth suppression of yeast trafficking mutant, preliminary HTS, modulators of trafficking downstream of Golgi apparatus project, 1536-format plate, OD 615 nm (AID 637; in the data active = inhibition above about 30%). The settings on record: yeast transport mutant growth, absorbance 615 nm, 18 h; stronger effect = higher value.
Setting [9] is: H69AR cells + 2 uM doxorubicin, measured here: viability with 2 uM doxorubicin, stronger effect = lower value.
Setting [10] is: H69AR cells, compound alone cytotoxicity.

Chain of Receptor tyrosine-protein kinase erbB-2 (Homo sapiens) (P04626 whole entry, looked up): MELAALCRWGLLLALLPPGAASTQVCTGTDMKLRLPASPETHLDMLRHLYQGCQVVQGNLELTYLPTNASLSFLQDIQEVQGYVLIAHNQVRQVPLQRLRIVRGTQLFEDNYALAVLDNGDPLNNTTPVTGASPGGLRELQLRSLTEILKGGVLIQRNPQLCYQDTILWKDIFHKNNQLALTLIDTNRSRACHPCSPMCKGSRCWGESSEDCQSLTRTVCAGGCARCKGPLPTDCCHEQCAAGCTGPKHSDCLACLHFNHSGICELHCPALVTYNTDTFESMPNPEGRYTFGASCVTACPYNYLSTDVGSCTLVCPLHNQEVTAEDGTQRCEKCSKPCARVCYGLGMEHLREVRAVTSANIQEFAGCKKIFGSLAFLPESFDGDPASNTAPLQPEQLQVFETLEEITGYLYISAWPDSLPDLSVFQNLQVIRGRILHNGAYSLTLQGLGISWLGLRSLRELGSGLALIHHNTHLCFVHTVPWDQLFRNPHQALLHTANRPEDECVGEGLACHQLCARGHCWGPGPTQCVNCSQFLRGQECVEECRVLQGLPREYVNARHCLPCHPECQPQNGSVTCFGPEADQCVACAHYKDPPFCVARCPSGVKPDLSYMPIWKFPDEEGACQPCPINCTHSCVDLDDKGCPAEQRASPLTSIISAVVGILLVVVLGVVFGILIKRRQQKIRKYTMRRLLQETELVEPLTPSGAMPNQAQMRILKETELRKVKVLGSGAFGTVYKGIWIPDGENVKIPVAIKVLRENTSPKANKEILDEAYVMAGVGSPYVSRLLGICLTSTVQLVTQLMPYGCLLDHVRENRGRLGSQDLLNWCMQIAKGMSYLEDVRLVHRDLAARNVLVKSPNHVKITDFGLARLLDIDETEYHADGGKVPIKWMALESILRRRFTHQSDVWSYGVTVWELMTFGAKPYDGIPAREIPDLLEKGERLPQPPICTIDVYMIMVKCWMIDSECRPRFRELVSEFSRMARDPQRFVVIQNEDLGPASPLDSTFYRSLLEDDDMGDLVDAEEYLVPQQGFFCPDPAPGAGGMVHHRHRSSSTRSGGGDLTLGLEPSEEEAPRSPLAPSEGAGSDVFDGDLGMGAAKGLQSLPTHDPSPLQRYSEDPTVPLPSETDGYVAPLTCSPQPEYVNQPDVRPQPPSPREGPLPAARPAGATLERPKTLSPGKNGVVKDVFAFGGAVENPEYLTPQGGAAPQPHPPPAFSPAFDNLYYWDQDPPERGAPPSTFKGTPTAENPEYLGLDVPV

As for `CC(=O)Nc1cc2c(nc1C)nc(C)n2Cc1ccc(Br)cc1`, the viability in assay [1] is 76%; in assay [3] it was 76% (inactive); in assay [4], 90% (inactive); in assay [5] it was 108% (inactive); in assay [6] (setting [9]), 95.3%; in assay [6] (setting [10]) it was 108%. For the same compound, the Her2 level in assay [2] is 88% (inactive). Further, in assay [6] (H69AR cells + 2 uM doxorubicin), the differential viability (reversal) is 12.7% (inactive). Moreover, the inhibition in assay [7] is -4.4% (inactive); in assay [8], 0.33% (inactive).
In the case of `Cc1noc(C)c1COC(=O)c1ccccc1Oc1ccccc1`, the viability was 91% in assay [1]; 91% (inactive) in assay [3]; 79.1% (inactive) in assay [4]; 96.5% (inactive) in assay [5]; 69.8% in assay [6] (setting [9]); 96.5% in assay [6] (setting [10]). Besides, the Her2 level in assay [2] is 106% (inactive). In addition, the differential viability (reversal) in assay [6] (H69AR cells + 2 uM doxorubicin) is 26.8% (inactive). Besides, the inhibition in assay [7] was -3.25% (inactive); in assay [8], -5.56% (inactive).
In the case of `COC(=O)n1c(=S)oc2cc(Cl)ccc21`, the viability in assay [1] was 102%; in assay [3], 102% (inactive); in assay [4], 62.7% (inactive); in assay [5] it was 93.6% (inactive); in assay [6] (setting [9]) it was 89.6%; in assay [6] (setting [10]) it was 93.6%. Also, the Her2 level in assay [2] is 102% (inactive). The differential viability (reversal) in assay [6] (H69AR cells + 2 uM doxorubicin) is 3.97% (inactive). In addition, the inhibition was 0.26% (inactive) in assay [7] and 25.6% (inactive) in assay [8].
Consider `O=C(CCSc1nnc(-c2ccncc2)o1)Nc1ccccc1`, for which the viability in assay [1] was 90.5%; in assay [3], 90.5% (inactive); in assay [4], 108% (inactive); in assay [5], 100% (inactive); in assay [6] (setting [9]), 89.8%; in assay [6] (setting [10]), 100%. In assay [2], the Her2 level is 80.5% (inactive). Moreover, the differential viability (reversal) in assay [6] (H69AR cells + 2 uM doxorubicin) is 10.3% (inactive). Moreover, the inhibition in assay [7] was -0.79% (inactive); in assay [8] it was 5.27% (inactive).
On to `Cc1ccc(-c2nn(C)c(=O)c3ccccc23)cc1S(=O)(=O)NCCN1CCOCC1`, for which the viability in assay [1] was 87%; in assay [3], 87% (inactive); in assay [4], 98.6% (inactive); in assay [5] it was 93.3% (inactive); in assay [6] (setting [9]) it was 87.8%; in assay [6] (setting [10]), 93.3%. In assay [2], the Her2 level is 121% (inactive). Also, the differential viability (reversal) in assay [6] (H69AR cells + 2 uM doxorubicin) is 5.54% (inactive). Besides, the figures for the inhibition in assay [7] and in assay [8] were 6.8% (inactive) and -6.35% (inactive), respectively.
As to `COc1ccc(CCNC(=O)COc2ccc(S(=O)(=O)N3CCOCC3)cc2)cc1`, the viability in assay [1] was 98%; in assay [3] it was 98% (inactive); in assay [4], 102% (inactive); in assay [5], 95.1% (inactive); in assay [6] (setting [9]), 88.9%; in assay [6] (setting [10]), 95.1%. The Her2 level in assay [2] is 87% (inactive). Besides, in assay [6] (H69AR cells + 2 uM doxorubicin), the differential viability (reversal) was 6.25% (inactive). Also, the inhibition in assay [7] was -6.76% (inactive); in assay [8], 0% (inactive).
For `O=C(Cn1cnc2c(nnn2Cc2ccccc2)c1=O)c1ccc(Cl)cc1`, the viability is 93.5% in assay [1]; 93.5% (inactive) in assay [3]; 84.5% (inactive) in assay [4]; 97.1% (inactive) in assay [5]; 88.6% in assay [6] (setting [9]); 97.1% in assay [6] (setting [10]). Further, the Her2 level in assay [2] is 110% (inactive). For the same compound, the differential viability (reversal) in assay [6] (H69AR cells + 2 uM doxorubicin) is 8.5% (inactive). In addition, the inhibition in assay [7] was -3.46% (inactive); in assay [8] it was -0.17% (inactive).
In the case of `c1ccc2c(Cn3ccnc3)c[nH]c2c1`, the viability in assay [1] is 109%; in assay [3], 109% (inactive); in assay [4], 85.3% (inactive); in assay [5] it was 86% (inactive); in assay [6] (setting [9]), 91.4%; in assay [6] (setting [10]) it was 86%. Also, in assay [2], the Her2 level is 114% (inactive). Further, in assay [6] (H69AR cells + 2 uM doxorubicin), the differential viability (reversal) is -5.34% (inactive). Moreover, the inhibition in assay [7] was -5.19% (inactive); in assay [8], -2.62% (inactive).
With `Cc1ccc(-c2nc(=S)c3c(n2Cc2ccco2)CCCC3)cc1`, the viability in assay [1] was 79%; in assay [3] it was 79% (inactive); in assay [4], 86.9% (inactive); in assay [5], 10.3% (active); in assay [6] (setting [9]) it was 10.6%; in assay [6] (setting [10]), 10.3%. In assay [2], the Her2 level is 79% (inactive). For the same compound, the differential viability (reversal) in assay [6] (H69AR cells + 2 uM doxorubicin) is -0.31% (inactive). Also, the inhibition in assay [7] was -1.47% (inactive); in assay [8] it was -5.32% (inactive).
`O=C(CNc1ccc(Oc2ccccc2)cc1)N1CCOCC1`: the viability in assay [1] is 92.5%; in assay [3], 92.5% (inactive); in assay [4] it was 92.1% (inactive); in assay [5], 105% (inactive); in assay [6] (setting [9]), 100%; in assay [6] (setting [10]), 105%. In assay [2], the Her2 level is 95.5% (inactive). In addition, in assay [6] (H69AR cells + 2 uM doxorubicin), the differential viability (reversal) is 4.96% (inactive). Besides, the inhibition in assay [7] is -7.81% (inactive); in assay [8], 6.98% (inactive).
Regarding `COc1ccc(CN(C(=O)c2oc3ccccc3c2C)C2CCS(=O)(=O)C2)cc1` (stereo not given), the viability is 86% in assay [1]; 86% (inactive) in assay [3]; 83.6% (inactive) in assay [4]; 90.5% (inactive) in assay [5]; 81.7% in assay [6] (setting [9]); 90.5% in assay [6] (setting [10]). Also, the Her2 level in assay [2] is 112% (inactive). Besides, the differential viability (reversal) in assay [6] (H69AR cells + 2 uM doxorubicin) is 8.78% (inactive). For the same compound, the inhibition is -4.13% (inactive) in assay [7] and -11.1% (inactive) in assay [8].
Consider `CSc1nnc(-c2nnc(SC)n2-c2ccccc2)n1-c1ccccc1`, for which the viability in assay [1] is 87%; in assay [3] it was 87% (inactive); in assay [4] it was 89.8% (inactive); in assay [5], 98.3% (inactive); in assay [6] (setting [9]), 88.6%; in assay [6] (setting [10]), 98.3%. Besides, in assay [2], the Her2 level was 83.5% (inactive). For the same compound, the differential viability (reversal) in assay [6] (H69AR cells + 2 uM doxorubicin) was 9.77% (inactive). The inhibition was -5.73% (inactive) in assay [7] and 6.77% (inactive) in assay [8].
Turning to `O=C(Nc1ncc(Br)s1)C1CCCN1S(=O)(=O)c1cccc2cccnc12` (stereo not given), the viability in assay [1] was 93%; in assay [3] it was 93% (inactive); in assay [4], 87.4% (inactive); in assay [5] it was 29.8% (active); in assay [6] (setting [9]), 40.6%; in assay [6] (setting [10]) it was 29.8%. For the same compound, in assay [2], the Her2 level was 81.5% (inactive). Also, in assay [6] (H69AR cells + 2 uM doxorubicin), the differential viability (reversal) was -10.8% (inactive). Also, the inhibition in assay [7] is -0.38% (inactive); in assay [8], -1.5% (inactive).
As to `CCCN1CCN(C(=O)Cn2c(=O)oc3cc(S(=O)(=O)NCc4ccccc4)ccc32)CC1`, the viability was 92.5% in assay [1]; 92.5% (inactive) in assay [3]; 85.6% (inactive) in assay [4]; 95.3% (inactive) in assay [5]; 87.5% in assay [6] (setting [9]); 95.3% in assay [6] (setting [10]). Besides, the Her2 level in assay [2] is 95% (inactive). For the same compound, the differential viability (reversal) in assay [6] (H69AR cells + 2 uM doxorubicin) was 7.88% (inactive). The inhibition was -2.67% (inactive) in assay [7] and -0.98% (inactive) in assay [8].
